Measured values published in ChEMBL document CHEMBL1122917, “Vinblastin-23-oyl amino acid derivatives: chemistry, physicochemical data, toxicity, and antitumor activities against P388 and L1210 leukemias” (J Med Chem, 1985).

Key:
Format in all cases: functional
Mus musculus [1] = assay: Percent increase in life span at dose 6 mg/kg/day in 10 mice implanted with P388 leukemia cell line
Method in brief: (§1)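 Female DBA2 mice inoculated iv on day 0 with 10^4 P388 cells; single iv treatment on day 1 with drug as sulfate salt in physiological saline. Survival followed; %ILS from all deaths and survivors as (T/C × 100) − 100, maximal MST 30 days; survivors counted on days 30 and 60. Most experiments confirmed three times.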

Mus musculus [2] = assay: Number of survivors on 60th day at dose 3 mg/kg/day in 10 mice implanted with P388 leukemia cell line
Mus musculus [3] = assay: Percent increase in life span of DBA2 mice after inoculation with L1210 leukemia intravenously at a dose of 6 mg/kg per day; conditions: route intravenous
Method in brief: (§2)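 Female DBA2 mice inoculated iv on day 0 with 10^4 L1210 cells; drugs given iv as sulfate salts in physiological saline, mostly once on day 1. %ILS from all deaths and survivors as (T/C × 100) − 100; survivors scored on days 30 and 60.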

Mus musculus [4] = assay: Percent increase in life span of DBA2 mice after inoculation with L1210 leukemia intravenously at a dose of 7 mg/kg per day; conditions: route intravenous; method in brief: as §2
Mus musculus [5] = assay: Number of survivors on 60th day at dose 6 mg/kg/day in 10 mice implanted with P388 leukemia cell line
Mus musculus [6] = assay: Percent increase in life span at dose 7 mg/kg/day in 10 mice implanted with P388 leukemia cell line; method in brief: as §1
Mus musculus [7] = assay: Percent increase in life span at dose 8 mg/kg/day in 10 mice implanted with P388 leukemia cell line; method in brief: as §1
Mus musculus [8] = assay: Number of survivors of DBA2 mice on 30th day after inoculation with L1210 leukemia cell line intravenously at a dose of 6 mg/kg/day; 0/10; conditions: route intravenous
Mus musculus [9] = assay: Number of survivors of DBA2 mice on 30th day after inoculation with L1210 leukemia cell line intravenously at a dose of 7 mg/kg/day; 0/10; conditions: route intravenous
Mus musculus [10] = assay: Percent increase in life span at dose 9 mg/kg/day in 10 mice implanted with P388 leukemia cell line; method in brief: as §1
Mus musculus [11] = assay: Percent increase in life span at dose 3 mg/kg/day in 10 mice implanted with P388 leukemia cell line; method in brief: as §1
Mus musculus [12] = assay: Percent increase in life span at dose 5 mg/kg/day in 10 mice implanted with P388 leukemia cell line; method in brief: as §1
Mus musculus [13] = assay: Number of survivors on 60th day at dose 8 mg/kg/day in 10 mice implanted with P388 leukemia cell line; method in brief: as §1
Mus musculus [14] = assay: Number of survivors on 60th day at dose 9 mg/kg/day in 10 mice implanted with P388 leukemia cell line
Mus musculus [15] = assay: Number of survivors on 60th day at dose 5 mg/kg/day in 10 mice implanted with P388 leukemia cell line
Mus musculus [16] = assay: Number of survivors on 30th day at dose 3 mg/kg/day in 10 mice implanted with P388 leukemia cell line; 0/10
Mus musculus [17] = assay: Number of survivors on 30th day at dose 5 mg/kg/day in 10 mice implanted with P388 leukemia cell line
Mus musculus [18] = assay: Number of survivors on 60th day at dose 7 mg/kg/day in 10 mice implanted with P388 leukemia cell line; method in brief: as §1
Mus musculus [19] = assay: Number of survivors on 30th day at dose 6 mg/kg/day in 10 mice implanted with P388 leukemia cell line
Mus musculus [20] = assay: Number of survivors of DBA2 mice on 60th day after inoculation with L1210 leukemia cell line intravenously at a dose of 6 mg/kg/day; 0/10; conditions: route intravenous
Mus musculus [21] = assay: Number of survivors of DBA2 mice on 60th day after inoculation with L1210 leukemia cell line intravenously at a dose of 7 mg/kg/day; 0/10; conditions: route intravenous
Mus musculus [22] = assay: Number of survivors on 30th day at dose 7 mg/kg/day in 10 mice implanted with P388 leukemia cell line
Mus musculus [23] = assay: Number of survivors on 30th day at dose 8 mg/kg/day in 10 mice implanted with P388 leukemia cell line
Mus musculus [24] = assay: Number of survivors on 30th day at dose 9 mg/kg/day in 10 mice implanted with P388 leukemia cell line
Mus musculus [25] = assay: Percent increase in life span of DBA2 mice after inoculation with L1210 leukemia intravenously at a dose of 50 mg/kg per day; conditions: route intravenous; method in brief: as §2
Mus musculus [26] = assay: Percent increase in life span of DBA2 mice after inoculation with L1210 leukemia intravenously at a dose of 55 mg/kg per day; conditions: route intravenous; method in brief: as §2
Mus musculus [27] = assay: Number of survivors on 60th day at dose 55 mg/kg/day in 10 mice implanted with P388 leukemia cell line
Mus musculus [28] = assay: Number of survivors on 60th day at dose 60 mg/kg/day in 10 mice implanted with P388 leukemia cell line; method in brief: as §1
Mus musculus [29] = assay: Percent increase in life span at dose 70 mg/kg/day in 10 mice implanted with P388 leukemia cell line; method in brief: as §1
Mus musculus [30] = assay: Number of survivors of DBA2 mice on 30th day after inoculation with L1210 leukemia cell line intravenously at a dose of 50 mg/kg/day; 0/10; conditions: route intravenous
Mus musculus [31] = assay: Number of survivors of DBA2 mice on 30th day after inoculation with L1210 leukemia cell line intravenously at a dose of 55 mg/kg/day; 0/10; conditions: route intravenous
Mus musculus [32] = assay: Number of survivors on 60th day at dose 50 mg/kg/day in 10 mice implanted with P388 leukemia cell line
Mus musculus [33] = assay: Percent increase in life span at dose 30 mg/kg/day in 10 mice implanted with P388 leukemia cell line; method in brief: as §1
Mus musculus [34] = assay: Percent increase in life span at dose 40 mg/kg/day in 10 mice implanted with P388 leukemia cell line; method in brief: as §1
Mus musculus [35] = assay: Percent increase in life span at dose 55 mg/kg/day in 10 mice implanted with P388 leukemia cell line; method in brief: as §1
Mus musculus [36] = assay: Percent increase in life span at dose 60 mg/kg/day in 10 mice implanted with P388 leukemia cell line; method in brief: as §1
Mus musculus [37] = assay: Number of survivors on 60th day at dose 40 mg/kg/day in 10 mice implanted with P388 leukemia cell line
Mus musculus [38] = assay: Number of survivors on 30th day at dose 30 mg/kg/day in 10 mice implanted with P388 leukemia cell line
Mus musculus [39] = assay: Number of survivors on 30th day at dose 40 mg/kg/day in 10 mice implanted with P388 leukemia cell line
Mus musculus [40] = assay: Number of survivors on 30th day at dose 50 mg/kg/day in 10 mice implanted with P388 leukemia cell line
Mus musculus [41] = assay: Number of survivors on 60th day at dose 30 mg/kg/day in 10 mice implanted with P388 leukemia cell line
Mus musculus [42] = assay: Number of survivors on 60th day at dose 70 mg/kg/day in 10 mice implanted with P388 leukemia cell line; method in brief: as §1
Mus musculus [43] = assay: Number of survivors on 30th day at dose 55 mg/kg/day in 10 mice implanted with P388 leukemia cell line
Mus musculus [44] = assay: Number of survivors on 30th day at dose 60 mg/kg/day in 10 mice implanted with P388 leukemia cell line
Mus musculus [45] = assay: Number of survivors of DBA2 mice on 60th day after inoculation with L1210 leukemia cell line intravenously at a dose of 50 mg/kg/day; 0/10; conditions: route intravenous
Mus musculus [46] = assay: Number of survivors of DBA2 mice on 60th day after inoculation with L1210 leukemia cell line intravenously at a dose of 55 mg/kg/day; 0/10; conditions: route intravenous
Mus musculus [47] = assay: Number of survivors on 30th day at dose 70 mg/kg/day in 10 mice implanted with P388 leukemia cell line
Mus musculus [48] = assay: Percent increase in life span at dose 50 mg/kg/day in 10 mice implanted with P388 leukemia cell line; method in brief: as §1

Question: With `CC[C@H](C)[C@H](NC(=O)[C@@]1(O)[C@H](O)[C@]2(CC)C=CCN3CC[C@@]4(c5cc([C@@]6(C(=O)OC)C[C@H]7C[N@](CCc8c6[nH]c6ccccc86)C[C@](O)(CC)C7)c(OC)cc5N(C)[C@@]14C)[C@@H]32)C(=O)OC` as the compound, how does the ILS at 6 mg/kg/day (Mus musculus [1]) read?
Answer: 118%

Question: And the Survivors (Mus musculus [2])?
Answer: 0

Question: And the ILS at 6 mg/kg/day (Mus musculus [3])?
Answer: 65.7%

Question: What about the ILS at 7 mg/kg/day (Mus musculus [4]) of the same compound?
Answer: 64%

Question: And the Survivors (Mus musculus [5])?
Answer: 0

Question: What about the ILS at 7 mg/kg/day (Mus musculus [6]) of the same compound?
Answer: 164%

Question: And the ILS at 8 mg/kg/day (Mus musculus [7])?
Answer: 149%

Question: What about the Survivors (Mus musculus [8]) of the same compound?
Answer: 0

Question: And the Survivors (Mus musculus [9])?
Answer: 0

Question: What about the ILS at 9 mg/kg/day (Mus musculus [10]) of the same compound?
Answer: 48.3%

Question: And the ILS at 3 mg/kg/day (Mus musculus [11])?
Answer: 41.3%

Question: What about the ILS at 5 mg/kg/day (Mus musculus [12]) of the same compound?
Answer: 66.5%

Question: And the Survivors (Mus musculus [13])?
Answer: 3

Question: And the Survivors (Mus musculus [14])?
Answer: 4

Question: And the Survivors (Mus musculus [15])?
Answer: 1

Question: What about the Survivors (Mus musculus [16]) of the same compound?
Answer: 0

Question: And the Survivors (Mus musculus [17])?
Answer: 3

Question: And the Survivors (Mus musculus [18])?
Answer: 2

Question: What about the Survivors (Mus musculus [19]) of the same compound?
Answer: 3

Question: And the Survivors (Mus musculus [20])?
Answer: 0

Question: What about the Survivors (Mus musculus [21]) of the same compound?
Answer: 0

Question: What about the Survivors (Mus musculus [22]) of the same compound?
Answer: 5

Question: What about the Survivors (Mus musculus [23]) of the same compound?
Answer: 3

Question: What about the Survivors (Mus musculus [24]) of the same compound?
Answer: 4

Question: For `CC[C@]1(O)C[C@@H]2C[N@](CCc3c([nH]c4ccccc34)[C@@](C(=O)OC)(c3cc4c(cc3OC)N(C)[C@@]3(C)[C@@](O)(C(=O)N[C@@H](Cc5c[nH]c6ccccc56)C(=O)OC)[C@H](O)[C@]5(CC)C=CCN6CC[C@]43[C@@H]65)C2)C1`, which ILS at 50 mg/kg/day (Mus musculus [25]) is on record?
Answer: 47.4%

Question: And the ILS at 55 mg/kg/day (Mus musculus [26])?
Answer: 60.2%

Question: And the Survivors (Mus musculus [27])?
Answer: 1

Question: And the Survivors (Mus musculus [28])?
Answer: 2

Question: And the ILS at 70 mg/kg/day (Mus musculus [29])?
Answer: 145%

Question: And the Survivors (Mus musculus [30])?
Answer: 0

Question: And the Survivors (Mus musculus [31])?
Answer: 0

Question: And the Survivors (Mus musculus [32])?
Answer: 1

Question: What about the ILS at 30 mg/kg/day (Mus musculus [33]) of the same compound?
Answer: 33.9%

Question: And the ILS at 40 mg/kg/day (Mus musculus [34])?
Answer: 42.8%

Question: And the ILS at 55 mg/kg/day (Mus musculus [35])?
Answer: 85.8%

Question: And the ILS at 60 mg/kg/day (Mus musculus [36])?
Answer: 132%

Question: What about the Survivors (Mus musculus [37]) of the same compound?
Answer: 0

Question: And the Survivors (Mus musculus [38])?
Answer: 0

Question: What about the Survivors (Mus musculus [39]) of the same compound?
Answer: 0

Question: And the Survivors (Mus musculus [40])?
Answer: 1

Question: And the Survivors (Mus musculus [41])?
Answer: 0

Question: And the Survivors (Mus musculus [42])?
Answer: 3

Question: What about the Survivors (Mus musculus [43]) of the same compound?
Answer: 2

Question: What about the Survivors (Mus musculus [44]) of the same compound?
Answer: 3

Question: And the Survivors (Mus musculus [45])?
Answer: 0

Question: What about the Survivors (Mus musculus [46]) of the same compound?
Answer: 0

Question: And the Survivors (Mus musculus [47])?
Answer: 5

Question: What about the ILS at 50 mg/kg/day (Mus musculus [48]) of the same compound?
Answer: 110%
